pIC50: −log10 of the molar value.

What is called pIC50 is the IC50 on a negative log10 scale, so that one unit is a factor of ten. For orientation: inhibition means the percentage by which the read-out fell short of the control. High values mean strong suppression, low ones little suppression.

Chain of Proteasome Macropain subunit (Homo sapiens) (P49721 whole entry): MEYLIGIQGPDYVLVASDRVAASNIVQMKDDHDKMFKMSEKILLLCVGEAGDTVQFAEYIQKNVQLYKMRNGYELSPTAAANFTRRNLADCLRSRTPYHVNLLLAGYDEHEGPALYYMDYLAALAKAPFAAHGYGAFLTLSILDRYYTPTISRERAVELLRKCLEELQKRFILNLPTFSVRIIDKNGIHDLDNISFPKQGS

In one assay the target is T1, Proteasome subunit beta type-9 (Homo sapiens, UniProt P28065).
T1 sequence (P28065 whole entry): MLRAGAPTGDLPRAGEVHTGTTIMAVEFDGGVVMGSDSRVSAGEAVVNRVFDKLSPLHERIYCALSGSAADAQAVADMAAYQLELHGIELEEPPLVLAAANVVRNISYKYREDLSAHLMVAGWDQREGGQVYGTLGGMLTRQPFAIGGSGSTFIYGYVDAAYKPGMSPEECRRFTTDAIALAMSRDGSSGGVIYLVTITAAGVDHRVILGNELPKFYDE
As to the kind of experiment: Inhibition of human 20S immunoproteasome beta-1 using Ac-PAL-AMC as substrate incubated for 15 mins measured for 45 mins by fluorescence assay. The procedure, abridged:
(§1)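 Human 20S immunoproteasome (0.3 nM) was given 15 min with compound (0.001-50 μM) in pH 8 buffer of 20 mM Tris-HCl, 10% glycerol, 0.01% SDS, 2% DMSO. Ac-PAL-AMC at 50 μM was the substrate. Fluorescence (ex 360/em 460 nm) was followed 45 min at 37 °C relative to control.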
For `C[C@H](NC(=O)[C@H](Cc1ccc(OCc2ccccc2)cc1)NC(=O)OC(C)(C)C)C(=O)N[C@@H](C[C@]1(O)C(=O)Nc2ccccc21)C(=O)NCC(C)(C)C`, the pIC50 is 4.68.

Another assay deals with T2, Proteasome subunit beta type-8 (Homo sapiens) (UniProt P28062).
T2 sequence (whole entry): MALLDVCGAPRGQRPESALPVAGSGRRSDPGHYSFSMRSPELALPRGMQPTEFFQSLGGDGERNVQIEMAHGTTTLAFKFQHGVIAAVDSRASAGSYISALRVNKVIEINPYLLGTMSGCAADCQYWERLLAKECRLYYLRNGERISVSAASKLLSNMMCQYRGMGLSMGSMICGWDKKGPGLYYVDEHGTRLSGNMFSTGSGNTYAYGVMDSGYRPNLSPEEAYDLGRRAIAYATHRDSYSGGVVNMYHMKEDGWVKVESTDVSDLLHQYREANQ
The experiment in a line: Inhibition of human 20S immunoproteasome beta-5 at 50 uM using Suc-LLVY-AMC as substrate incubated for 15 mins measured for 45 mins by fluorescence assay relative to control. Summed up: (§2)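 Human 20S cCP or iCP (0.3 nM) was exposed to compound (0.001-50 μM) for 15 min in pH 8 buffer of 20 mM Tris-HCl, 10% glycerol, 0.01% SDS, 2% DMSO. Suc-LLVY-AMC at 20 μM followed. Fluorescence (ex 360/em 460 nm) was read 45 min at 37 °C versus untreated enzyme.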
With `C[C@H](NC(=O)[C@H](Cc1ccc(OCc2ccccc2)cc1)NC(=O)OC(C)(C)C)C(=O)N[C@@H](C[C@]1(O)C(=O)Nc2ccccc21)C(=O)NCC(C)(C)C`, the inhibition was > 85%.

A further assay addresses T3, Proteasome Macropain subunit MB1 (Homo sapiens, UniProt P28074).
T3 sequence (P28074 whole entry): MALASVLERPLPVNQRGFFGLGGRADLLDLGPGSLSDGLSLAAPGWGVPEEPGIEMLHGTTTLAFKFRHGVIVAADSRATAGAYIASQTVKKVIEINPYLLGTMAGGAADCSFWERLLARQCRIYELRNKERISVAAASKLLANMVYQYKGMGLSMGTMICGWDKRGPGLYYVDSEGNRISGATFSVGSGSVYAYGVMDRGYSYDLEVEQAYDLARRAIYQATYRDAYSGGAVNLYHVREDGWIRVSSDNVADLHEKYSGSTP
The experiment in a line: Inhibition of human 20S constitutive proteasome beta-5 using Suc-LLVY-AMC as substrate incubated for 15 mins measured for 45 mins by fluorescence assay. Summed up:
as §2
Regarding `C[C@H](NC(=O)[C@H](Cc1ccc(OCc2ccccc2)cc1)NC(=O)OC(C)(C)C)C(=O)N[C@@H](C[C@]1(O)C(=O)Nc2ccccc21)C(=O)NCC(C)(C)C`, the pIC50 is 4.95.

A further assay concerns the target T4, Proteasome subunit beta type-9 (Homo sapiens) (UniProt P28065).
T4 sequence (whole entry): T1 sequence (P28065 whole entry)
The experiment in a line: Inhibition of human 20S immunoproteasome beta-1 at 50 uM using Ac-PAL-AMC as substrate incubated for 15 mins measured for 45 mins by fluorescence assay relative to control. The procedure, abridged: as §1
Regarding `C[C@H](NC(=O)[C@H](Cc1ccc(OCc2ccccc2)cc1)NC(=O)OC(C)(C)C)C(=O)N[C@@H](C[C@]1(O)C(=O)Nc2ccccc21)C(=O)NCC(C)(C)C`, the inhibition was > 85%.

In the next assay the target is T5, Proteasome component C5 (Homo sapiens) (UniProt P20618).
T5 sequence (whole entry): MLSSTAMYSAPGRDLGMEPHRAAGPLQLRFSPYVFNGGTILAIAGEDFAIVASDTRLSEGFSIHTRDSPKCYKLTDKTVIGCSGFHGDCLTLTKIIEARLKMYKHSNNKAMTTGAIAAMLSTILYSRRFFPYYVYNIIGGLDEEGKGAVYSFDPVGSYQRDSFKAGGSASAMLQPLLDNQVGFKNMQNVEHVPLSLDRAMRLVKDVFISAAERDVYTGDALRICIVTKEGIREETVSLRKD
As to the kind of experiment: Inhibition of human 20S constitutive proteasome beta-1 at 50 uM using Z-LLE-betaNA as substrate incubated for 15 mins measured for 45 mins by fluorescence assay relative to control. The procedure, abridged: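 Human 20S constitutive proteasome, 0.3 nM, was preincubated 15 min with compound (0.001-50 μM) in pH 8 Tris-HCl 20 mM, 10% glycerol, 0.01% SDS, 2% DMSO. Z-LLE-βNA at 50 μM was added. βNA fluorescence (ex 340/em 404 nm) was monitored 45 min at 37 °C against an untreated control.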
As for `C[C@H](NC(=O)[C@H](Cc1ccc(OCc2ccccc2)cc1)NC(=O)OC(C)(C)C)C(=O)N[C@@H](C[C@]1(O)C(=O)Nc2ccccc21)C(=O)NCC(C)(C)C`, the inhibition was > 85%.

Another assay addresses T6, Proteasome subunit beta type-10 (Homo sapiens, UniProt P40306).
T6 sequence (P40306 whole entry): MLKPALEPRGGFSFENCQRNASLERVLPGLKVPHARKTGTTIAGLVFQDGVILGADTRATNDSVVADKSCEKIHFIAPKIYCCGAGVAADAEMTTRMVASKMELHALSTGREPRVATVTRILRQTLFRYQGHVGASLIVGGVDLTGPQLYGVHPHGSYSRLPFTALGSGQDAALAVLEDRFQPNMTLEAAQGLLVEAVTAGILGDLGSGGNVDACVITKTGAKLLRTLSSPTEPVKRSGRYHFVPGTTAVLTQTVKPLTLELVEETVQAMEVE
The experiment in a line: Inhibition of human 20S immunoproteasome beta-2 using BocLRR-AMC as substrate incubated for 15 mins measured for 45 mins by fluorescence assay.
For `C[C@H](NC(=O)[C@H](Cc1ccc(OCc2ccccc2)cc1)NC(=O)OC(C)(C)C)C(=O)N[C@@H](C[C@]1(O)C(=O)Nc2ccccc21)C(=O)NCC(C)(C)C`, the pIC50 is 4.52.

The next assay concerns the target Proteasome Macropain subunit (Homo sapiens) (UniProt P49721). As to the kind of experiment: Inhibition of human 20S constitutive proteasome beta-2 at 50 uM using BocLRR-AMC as substrate incubated for 15 mins measured for 45 mins by fluorescence assay relative to control. The procedure, abridged: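 Purified human 20S proteasome (cCP or iCP), 0.3 nM, preincubated 15 min with compound (0.001-50 μM) in pH 8 buffer of 20 mM Tris-HCl, 10% glycerol, 0.005% Triton X-100, 2% DMSO. Then Boc-LRR-AMC at 50 μM was added. AMC fluorescence (ex 360/em 460 nm) was followed 45 min at 37 °C. Activity is relative to an untreated control.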
In the case of `C[C@H](NC(=O)[C@H](Cc1ccc(OCc2ccccc2)cc1)NC(=O)OC(C)(C)C)C(=O)N[C@@H](C[C@]1(O)C(=O)Nc2ccccc21)C(=O)NCC(C)(C)C`, the inhibition was > 85%.

In a further assay the target is T7, Proteasome subunit beta type-8 (Homo sapiens, UniProt P28062).
T7 sequence (P28062 whole entry): T2 sequence (whole entry)
As to the kind of experiment: Inhibition of human 20S immunoproteasome beta-5 using Suc-LLVY-AMC as substrate incubated for 15 mins measured for 45 mins by fluorescence assay. Summed up: as §2
As for `C[C@H](NC(=O)[C@H](Cc1ccc(OCc2ccccc2)cc1)NC(=O)OC(C)(C)C)C(=O)N[C@@H](C[C@]1(O)C(=O)Nc2ccccc21)C(=O)NCC(C)(C)C`, the pIC50 was 4.90.

The next assay has as its target T8, Proteasome subunit beta type-10 (Homo sapiens) (UniProt P40306).
T8 sequence (whole entry): T6 sequence (P40306 whole entry)
As to the kind of experiment: Inhibition of human 20S immunoproteasome beta-2 at 50 uM using BocLRR-AMC as substrate incubated for 15 mins measured for 45 mins by fluorescence assay relative to control.
Take `C[C@H](NC(=O)[C@H](Cc1ccc(OCc2ccccc2)cc1)NC(=O)OC(C)(C)C)C(=O)N[C@@H](C[C@]1(O)C(=O)Nc2ccccc21)C(=O)NCC(C)(C)C`: the inhibition is > 85%.

For another assay, the target named is T9, Proteasome Macropain subunit MB1 (Homo sapiens) (UniProt P28074).
T9 sequence (whole entry): T3 sequence (P28074 whole entry)
The experiment in a line: Inhibition of human 20S constitutive proteasome beta-5 at 50 uM using Suc-LLVY-AMC as substrate incubated for 15 mins measured for 45 mins by fluorescence assay relative to control. The procedure, abridged: as §2
Consider `C[C@H](NC(=O)[C@H](Cc1ccc(OCc2ccccc2)cc1)NC(=O)OC(C)(C)C)C(=O)N[C@@H](C[C@]1(O)C(=O)Nc2ccccc21)C(=O)NCC(C)(C)C`, for which the inhibition was > 85%.

The record behind these values is ChEMBL document CHEMBL4251654, “Structure-based design of human immuno- and constitutive proteasomes inhibitors” (Eur J Med Chem, 2018).
